Results on two compounds are retold here after ChEMBL document CHEMBL1154934, “Identification of piperazine-bisamide GHSR antagonists for the treatment of obesity” (Bioorg Med Chem Lett, 2010).

Usually Ki stands for the dissociation constant of the complex between target and ligand, obtained from inhibition or displacement. High values mean lower affinity, low ones higher affinity. Broadly, the bioavailability is the share of a dose that reaches the circulation, judged against a reference dose that is usually intravenous. A higher bioavailability goes with good availability. As usually defined, the clearance is a measure of how efficiently the substance is removed, as volume per time. A low value points to inefficient removal. Usually IC50 stands for the concentration that gives 50% inhibition. For orientation: Kp means the ratio of the level in a tissue or fluid to that in plasma or blood. As usually defined, the MRT is the average time that molecules of a dose stay in the body. Broadly, the fraction unbound is the share of the substance not bound to proteins or other matrix. High values mean weak binding, low ones extensive binding.

Data set [1] concerns the target T1, Growth hormone secretagogue receptor type 1 (Homo sapiens, UniProt Q92847). Description: Agonist activity at human GHSR expressed in CHO cells assessed as increase in ghrelin-induced [3H]IP accumulation at 10 uM after 1 hr by scintillation counting relative to ghrelin. Format: functional, cell-based. A digest of the protocol:
(§1)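 CHO cells stably expressing human or rat GHSR labelled 12 h with 3H-inositol (1 µCi/mL in DMEM), then exposed to ghrelin or compound at 37 °C for 1.0 h. Lysis with 20 mM formic acid, 4 °C, 4 h. Extract taken onto SPA beads, 12 h in the dark, then radioactivity counted. IP accumulation expressed as % of maximal ghrelin response at 10, 1.0 and 0.1 µM.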

Another data set deals with D(3) dopamine receptor (Homo sapiens, UniProt P35462). Kind of data set: Inhibition of dopamine D3 receptor.
In data set [2] the target is Growth hormone secretagogue receptor type 1 (Rattus norvegicus) (UniProt O08725). Kind of data set: Agonist activity at rat GHSR expressed in CHO cells assessed as increase in ghrelin-induced [3H]IP accumulation at 10 uM after 1 hr by scintillation counting relative to ghrelin. Format: functional, cell-based. The procedure, abridged: as §1
The target is the same in data set [3]. Kind of data set: Agonist activity at rat GHSR expressed in CHO cells assessed as increase in ghrelin-induced [3H]IP accumulation at 1 uM after 1 hr by scintillation counting relative to ghrelin. Format: functional, cell-based. A digest of the protocol:
as §1

Data set [4] addresses T1, Growth hormone secretagogue receptor type 1. Description: Agonist activity at human GHSR expressed in CHO cells assessed as increase in ghrelin-induced [3H]IP accumulation at 1 uM after 1 hr by scintillation counting relative to ghrelin. Format: functional, cell-based. The procedure, abridged: as §1
The target of a further data set is Mu-type opioid receptor (Homo sapiens, UniProt P35372). Description: Inhibition of mu opioid receptor.
The target of data set [5] is Sodium-dependent serotonin transporter (Homo sapiens, UniProt P31645). Description: Inhibition of SERT.
Data set [6] addresses T2, 5-hydroxytryptamine receptor 2C (Homo sapiens, UniProt P28335).
T2 sequence (P28335 whole entry): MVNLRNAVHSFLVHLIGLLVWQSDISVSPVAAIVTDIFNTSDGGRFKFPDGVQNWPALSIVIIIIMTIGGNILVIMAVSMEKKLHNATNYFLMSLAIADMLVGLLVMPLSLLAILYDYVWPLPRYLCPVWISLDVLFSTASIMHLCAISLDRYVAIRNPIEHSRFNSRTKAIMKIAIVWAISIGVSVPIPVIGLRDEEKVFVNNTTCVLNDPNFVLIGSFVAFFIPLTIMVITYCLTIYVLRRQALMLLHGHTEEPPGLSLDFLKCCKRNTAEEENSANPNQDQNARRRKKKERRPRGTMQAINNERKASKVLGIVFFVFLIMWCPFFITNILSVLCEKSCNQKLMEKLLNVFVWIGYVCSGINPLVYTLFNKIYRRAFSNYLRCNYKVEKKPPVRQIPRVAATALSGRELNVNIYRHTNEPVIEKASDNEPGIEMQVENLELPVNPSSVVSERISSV
Description: Inhibition of 5HT2C (receptor).

Data set [7] can be described thus: Oral bioavailability in rat at 0.5 mg/kg. Format: ADME, organism-based. The following applies: in vivo. A digest of the protocol:
(§2)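 Rats dosed iv at 2.0 mg/kg for clearance, MRT and Vdss. Oral dosing at 0.5 mg/kg for bioavailability (F).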

The nature of data set [8]: Clearance in rat at 2 mg/kg, iv. Format: ADME, organism-based. More on the design: dose 2 mg/kg, route intravenous. The following applies: in vivo. A digest of the protocol: as §2
The target in data set [9] is Sodium-dependent noradrenaline transporter (Homo sapiens, UniProt P23975). Kind of data set: Inhibition of NET.
For data set [10], the target named is Voltage-gated inwardly rectifying potassium channel KCNH2 (Homo sapiens, UniProt Q12809). Description: Inhibition of human ERG.
Data set [11] is described as follows: Ratio of brain AUC to plasma AUC in FVB mouse. Format: ADME, cell-free. Conditions: brain and plasma.
The target in data set [12] is Growth hormone secretagogue receptor type 1 (Rattus norvegicus, UniProt O08725). Kind of data set: (§3) Inhibition of rat GHSR expressed in CHOK1 cells assessed as inhibition of ghrelin-induced intracellular calcium flux by aequorin flash luminescence assay. Format: functional, cell-based, CHO-K1. For orientation: Calcium assays in cells follow changes in intracellular calcium, usually with a dye or a luminescent sensor.

Data set [13] deals with T1, Growth hormone secretagogue receptor type 1. Description: Agonist activity at human GHSR expressed in CHO cells assessed as increase in ghrelin-induced [3H]IP accumulation at 0.1 uM after 1 hr by scintillation counting relative to ghrelin. Format: functional, cell-based. The procedure, abridged:
as §1

For data set [14], the target named is T3, Alpha-2A adrenergic receptor (Homo sapiens, UniProt P08913).
T3 sequence (P08913 whole entry): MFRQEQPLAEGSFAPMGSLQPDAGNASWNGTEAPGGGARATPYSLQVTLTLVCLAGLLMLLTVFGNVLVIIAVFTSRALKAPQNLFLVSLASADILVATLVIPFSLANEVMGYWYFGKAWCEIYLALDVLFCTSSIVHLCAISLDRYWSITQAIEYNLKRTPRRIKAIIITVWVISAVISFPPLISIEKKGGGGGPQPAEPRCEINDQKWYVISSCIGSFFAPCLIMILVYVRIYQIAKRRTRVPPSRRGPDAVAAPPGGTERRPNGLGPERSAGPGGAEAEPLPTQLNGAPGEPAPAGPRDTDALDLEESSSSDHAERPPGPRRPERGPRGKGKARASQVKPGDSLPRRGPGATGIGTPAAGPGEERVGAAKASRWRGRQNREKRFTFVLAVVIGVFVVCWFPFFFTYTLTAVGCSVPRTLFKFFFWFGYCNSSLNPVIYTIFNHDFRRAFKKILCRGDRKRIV
Description: Inhibition of alpha2A adrenergic receptor.

In data set [15] the target is Muscarinic acetylcholine receptor M3 (Homo sapiens, UniProt P20309). Kind of data set: Inhibition of muscarinic M3 receptor.
Data set [16] concerns the target Growth hormone secretagogue receptor type 1 (Rattus norvegicus) (UniProt O08725). Description: Agonist activity at rat GHSR expressed in CHO cells assessed as increase in ghrelin-induced [3H]IP accumulation at 0.1 uM after 1 hr by scintillation counting relative to ghrelin. Format: functional, cell-based. A digest of the protocol:
as §1

Data set [17] in a line: Induction of growth hormone release from Sprague-Dawley rat pituitary cells at 1 uM after 20 mins by RIA assay relative to ghrelin. Format: functional, Pituitary gland cell. A digest of the protocol: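 Pituitary cells from 6–8-week-old male SD rats plated on poly-D-lysine and cultured 3 days at 37 °C. Washed with DMEM assay buffer (20 mM Hepes, 0.3% BSA) and held 5 min at 37 °C. Treated with rat ghrelin or compound for 20 min, then GH release measured as % of maximal ghrelin response. Means of three determinations.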

A further data set has as its target Histamine H2 receptor (Homo sapiens, UniProt P25021). Kind of data set: Inhibition of histamine H2 receptor.
Data set [18] is described as follows: Inhibition of cytochrome P450. Format: ADME.
Data set [19] has as its target T1, Growth hormone secretagogue receptor type 1. Description: Antagonist activity at human GHSR expressed in CHOK1 cells assessed as inhibition of ghrelin-induced intracellular calcium flux by aequorin flash luminescence assay. Format: functional, cell-based, CHO-K1. The procedure, abridged: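 Aequorin flash luminescence in CHO-K1 cells stably co-expressing human ghrelin receptor and aequorin. […] IC50 values are means of three determinations.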

Data set [20] has as its target Kappa-type opioid receptor (Homo sapiens, UniProt P41145). Kind of data set: Inhibition of kappa opioid receptor.
The target in data set [21] is Sodium-dependent dopamine transporter (Homo sapiens, UniProt Q01959). Description: Inhibition of DAT.
A short description of data set [22]: Volume of distribution at steady state in rat at 2 mg/kg, iv. Format: ADME, organism-based. More on the design: dose 2 mg/kg, route intravenous. The following applies: in vivo, read-out: Vdss.
The next data set concerns the target D(2) dopamine receptor (Homo sapiens, UniProt P14416). Kind of data set: Inhibition of dopamine D2 receptor.
The target in data set [23] is 5-hydroxytryptamine receptor 2A (Homo sapiens, UniProt P28223). Kind of data set: Inhibition of 5HT2A (receptor).
A short description of data set [24]: Mean residence time in rat at 2 mg/kg, iv. Format: ADME, organism-based. More on the design: dose 2 mg/kg, route intravenous. Conditions: in vivo. The procedure, abridged:
as §2

Data set [25] is described as follows: Metabolic stability in human liver microsomes assessed as compound remaining at 1 uM after 30 mins. Format: ADME, Microsome. Conditions: read-out: Stability. A digest of the protocol: (§4)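 Compound incubated at 1.0 µM initial concentration with rat or human liver microsomes for 30 min. Percentage of compound remaining determined.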
In general terms: Liver microsomes are vesicles of endoplasmic reticulum, rich in cytochrome P450 enzymes.

Data set [26] is described as follows: Metabolic stability in rat liver microsomes assessed as compound remaining at 1 uM after 30 mins. Format: ADME, Microsome. The following applies: read-out: Stability. The procedure, abridged:
as §4

Data set [27] is described as follows: Inhibition of rat ghrelin-stimulated growth hormone release from Sprague-Dawley rat pituitary cells pretreated for 10 mins before rat ghrelin challenge measured after 20 mins by RIA assay. Format: functional, cell-based. The following applies: Pituitary gland cell. A digest of the protocol:
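Primary pituitary cells from 6–8-week-old male SD rats cultured 3 days at 37 °C, then washed in DMEM/20 mM Hepes/0.3% BSA buffer. Compound pretreatment for 10 min, then co-incubation with rat ghrelin (0.2 µM) plus compound for another 20 min. GH release measured and IC50 derived. Means of three determinations.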

The next data set deals with MDCK. Kind of data set: Ratio of apparent permeability from basolateral to apical over apical to basolateral side of MDCK cells expressing human MDR1. Conditions: dog.
A short description of data set [28]: Ratio of brain AUC to plasma AUC in mdr1a knockout mouse. Format: ADME, cell-free. Conditions: brain and plasma.
Data set [29] can be described thus: Mean residence time in mouse at 0.5 mg/kg, iv. Also noted: dose 0.5 mg/kg, route intravenous. Conditions: in vivo. Format: ADME, organism-based. A digest of the protocol:
(§5)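 Mice dosed intravenously at 0.5 mg/kg. Clearance, MRT and Vdss derived from plasma pharmacokinetics.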

Data set [30] in a line: Fraction unbound in rat plasma. Format: ADME, cell-free.
Data set [31] is described as follows: Volume of distribution at steady state in mouse at 0.5 mg/kg, iv. Format: ADME, organism-based. Also noted: dose 0.5 mg/kg, route intravenous. The following applies: in vivo, read-out: Vdss. The procedure, abridged:
as §5

Data set [32] addresses Growth hormone secretagogue receptor type 1 (Rattus norvegicus) (UniProt O08725). The description is as §3. Conditions: CHO-K1. Format: functional, cell-based.
Data set [33] is described as follows: Clearance in mouse at 0.5 mg/kg, iv. Also noted: dose 0.5 mg/kg, route intravenous. Conditions: in vivo. Format: ADME, organism-based. A digest of the protocol:
as §5

Data set [34] is described as follows: Fraction unbound in mouse plasma. Format: ADME, cell-free.

Chain of Growth hormone secretagogue receptor type 1 (Rattus norvegicus) (O08725 whole entry): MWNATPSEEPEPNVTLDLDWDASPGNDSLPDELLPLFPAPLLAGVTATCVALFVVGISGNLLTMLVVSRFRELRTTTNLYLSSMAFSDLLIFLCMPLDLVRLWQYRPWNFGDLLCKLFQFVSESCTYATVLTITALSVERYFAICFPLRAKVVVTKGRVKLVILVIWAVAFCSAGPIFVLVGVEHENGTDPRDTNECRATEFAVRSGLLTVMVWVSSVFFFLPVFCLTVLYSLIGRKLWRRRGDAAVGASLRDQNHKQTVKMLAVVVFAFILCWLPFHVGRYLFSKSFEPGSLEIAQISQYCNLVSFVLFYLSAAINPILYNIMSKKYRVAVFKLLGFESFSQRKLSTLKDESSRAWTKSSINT
T1 sequence (Q92847 whole entry): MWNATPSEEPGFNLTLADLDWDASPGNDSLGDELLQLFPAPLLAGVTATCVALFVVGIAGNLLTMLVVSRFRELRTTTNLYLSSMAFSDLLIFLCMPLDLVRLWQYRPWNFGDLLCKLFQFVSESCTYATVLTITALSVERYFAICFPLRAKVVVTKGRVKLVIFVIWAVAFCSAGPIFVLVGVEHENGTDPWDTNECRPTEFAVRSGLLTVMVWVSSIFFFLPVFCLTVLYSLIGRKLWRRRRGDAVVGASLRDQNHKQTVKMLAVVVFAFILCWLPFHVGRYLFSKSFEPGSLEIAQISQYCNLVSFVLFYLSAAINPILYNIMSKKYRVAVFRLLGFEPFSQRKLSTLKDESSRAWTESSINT
Chain of Voltage-gated inwardly rectifying potassium channel KCNH2 (Q12809 whole entry): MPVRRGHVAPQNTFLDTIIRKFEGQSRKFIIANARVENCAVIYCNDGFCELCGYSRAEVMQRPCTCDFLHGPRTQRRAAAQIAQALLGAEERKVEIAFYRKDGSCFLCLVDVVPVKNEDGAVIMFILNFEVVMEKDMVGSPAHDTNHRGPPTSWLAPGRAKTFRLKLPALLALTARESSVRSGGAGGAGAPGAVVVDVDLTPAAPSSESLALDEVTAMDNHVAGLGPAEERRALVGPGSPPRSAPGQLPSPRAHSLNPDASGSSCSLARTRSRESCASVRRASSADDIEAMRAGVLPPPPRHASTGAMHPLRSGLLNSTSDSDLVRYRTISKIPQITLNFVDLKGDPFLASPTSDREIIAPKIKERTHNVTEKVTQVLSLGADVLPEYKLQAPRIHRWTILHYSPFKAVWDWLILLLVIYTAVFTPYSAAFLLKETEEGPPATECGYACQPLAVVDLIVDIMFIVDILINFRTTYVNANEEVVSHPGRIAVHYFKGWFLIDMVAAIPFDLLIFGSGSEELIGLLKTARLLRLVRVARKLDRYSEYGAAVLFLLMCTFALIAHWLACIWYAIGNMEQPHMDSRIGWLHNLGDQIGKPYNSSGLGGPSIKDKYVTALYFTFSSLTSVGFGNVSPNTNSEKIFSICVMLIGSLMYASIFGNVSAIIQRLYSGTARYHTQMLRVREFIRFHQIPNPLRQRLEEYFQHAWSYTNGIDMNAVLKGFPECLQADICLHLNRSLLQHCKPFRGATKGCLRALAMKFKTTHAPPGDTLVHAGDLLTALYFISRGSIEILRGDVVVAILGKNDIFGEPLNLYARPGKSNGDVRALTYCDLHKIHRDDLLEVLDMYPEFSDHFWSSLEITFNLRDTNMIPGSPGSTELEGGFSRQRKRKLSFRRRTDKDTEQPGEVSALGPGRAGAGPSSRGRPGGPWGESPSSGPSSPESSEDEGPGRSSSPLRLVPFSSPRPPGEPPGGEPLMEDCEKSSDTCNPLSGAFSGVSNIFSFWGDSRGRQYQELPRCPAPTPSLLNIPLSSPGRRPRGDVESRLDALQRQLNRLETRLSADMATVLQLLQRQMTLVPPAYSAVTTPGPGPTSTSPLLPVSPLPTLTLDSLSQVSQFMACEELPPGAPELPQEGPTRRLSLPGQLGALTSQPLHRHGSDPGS
Chain of Sodium-dependent dopamine transporter (Q01959 whole entry): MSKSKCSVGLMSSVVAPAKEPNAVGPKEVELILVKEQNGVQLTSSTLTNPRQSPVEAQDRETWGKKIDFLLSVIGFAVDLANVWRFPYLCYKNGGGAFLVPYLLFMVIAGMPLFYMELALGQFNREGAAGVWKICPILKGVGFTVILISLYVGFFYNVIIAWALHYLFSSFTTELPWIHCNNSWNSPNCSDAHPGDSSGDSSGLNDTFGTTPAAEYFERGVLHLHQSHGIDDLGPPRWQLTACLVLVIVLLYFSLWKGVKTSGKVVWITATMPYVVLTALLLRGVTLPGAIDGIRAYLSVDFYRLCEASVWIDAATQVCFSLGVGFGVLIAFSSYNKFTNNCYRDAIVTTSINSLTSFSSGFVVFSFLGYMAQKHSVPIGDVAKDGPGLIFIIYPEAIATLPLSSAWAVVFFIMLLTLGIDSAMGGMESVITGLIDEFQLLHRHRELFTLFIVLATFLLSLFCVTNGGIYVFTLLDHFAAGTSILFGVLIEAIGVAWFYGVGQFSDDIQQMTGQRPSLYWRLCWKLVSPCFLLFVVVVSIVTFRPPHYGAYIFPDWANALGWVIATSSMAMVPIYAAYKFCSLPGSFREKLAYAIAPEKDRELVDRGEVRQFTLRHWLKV
Chain of Histamine H2 receptor (P25021 whole entry): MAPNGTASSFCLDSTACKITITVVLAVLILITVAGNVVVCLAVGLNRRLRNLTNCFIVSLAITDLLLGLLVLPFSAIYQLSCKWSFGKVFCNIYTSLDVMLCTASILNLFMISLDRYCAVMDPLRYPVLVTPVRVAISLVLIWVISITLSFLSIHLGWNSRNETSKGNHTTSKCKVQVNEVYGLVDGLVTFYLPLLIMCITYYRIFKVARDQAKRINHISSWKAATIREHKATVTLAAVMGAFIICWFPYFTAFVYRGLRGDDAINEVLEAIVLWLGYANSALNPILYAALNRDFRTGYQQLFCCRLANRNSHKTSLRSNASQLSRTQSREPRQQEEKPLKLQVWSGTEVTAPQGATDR
Chain of Sodium-dependent serotonin transporter (P31645 whole entry): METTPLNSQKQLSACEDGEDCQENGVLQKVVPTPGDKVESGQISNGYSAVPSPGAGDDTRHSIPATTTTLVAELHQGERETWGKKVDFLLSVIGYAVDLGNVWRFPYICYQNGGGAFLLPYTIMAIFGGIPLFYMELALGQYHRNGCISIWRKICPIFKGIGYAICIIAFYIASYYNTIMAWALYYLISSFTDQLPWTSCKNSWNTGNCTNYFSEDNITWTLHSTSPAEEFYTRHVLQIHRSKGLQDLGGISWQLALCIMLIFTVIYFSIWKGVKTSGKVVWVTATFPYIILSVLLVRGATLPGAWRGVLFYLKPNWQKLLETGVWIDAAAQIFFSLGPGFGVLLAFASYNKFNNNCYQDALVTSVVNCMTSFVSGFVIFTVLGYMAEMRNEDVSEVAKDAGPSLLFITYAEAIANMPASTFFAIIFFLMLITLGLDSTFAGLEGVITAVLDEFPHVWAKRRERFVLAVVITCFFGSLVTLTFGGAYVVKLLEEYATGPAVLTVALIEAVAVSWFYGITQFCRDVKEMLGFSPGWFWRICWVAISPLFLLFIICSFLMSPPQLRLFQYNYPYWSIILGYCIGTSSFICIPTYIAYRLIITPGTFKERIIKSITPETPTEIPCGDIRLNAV
Chain of 5-hydroxytryptamine receptor 2A (P28223 whole entry): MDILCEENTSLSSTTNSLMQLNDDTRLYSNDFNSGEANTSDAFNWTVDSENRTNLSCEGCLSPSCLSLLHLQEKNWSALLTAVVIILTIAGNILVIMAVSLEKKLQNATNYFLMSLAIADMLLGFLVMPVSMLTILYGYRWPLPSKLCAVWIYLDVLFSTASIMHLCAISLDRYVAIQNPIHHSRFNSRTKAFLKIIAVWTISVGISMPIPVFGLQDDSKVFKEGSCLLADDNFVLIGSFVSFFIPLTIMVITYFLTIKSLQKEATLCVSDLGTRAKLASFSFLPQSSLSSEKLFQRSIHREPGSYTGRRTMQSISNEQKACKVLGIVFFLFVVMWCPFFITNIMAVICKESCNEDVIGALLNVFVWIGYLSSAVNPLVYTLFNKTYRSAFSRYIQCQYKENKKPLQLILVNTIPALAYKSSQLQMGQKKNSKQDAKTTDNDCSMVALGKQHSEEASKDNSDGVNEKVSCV
Chain of Muscarinic acetylcholine receptor M3 (P20309 whole entry): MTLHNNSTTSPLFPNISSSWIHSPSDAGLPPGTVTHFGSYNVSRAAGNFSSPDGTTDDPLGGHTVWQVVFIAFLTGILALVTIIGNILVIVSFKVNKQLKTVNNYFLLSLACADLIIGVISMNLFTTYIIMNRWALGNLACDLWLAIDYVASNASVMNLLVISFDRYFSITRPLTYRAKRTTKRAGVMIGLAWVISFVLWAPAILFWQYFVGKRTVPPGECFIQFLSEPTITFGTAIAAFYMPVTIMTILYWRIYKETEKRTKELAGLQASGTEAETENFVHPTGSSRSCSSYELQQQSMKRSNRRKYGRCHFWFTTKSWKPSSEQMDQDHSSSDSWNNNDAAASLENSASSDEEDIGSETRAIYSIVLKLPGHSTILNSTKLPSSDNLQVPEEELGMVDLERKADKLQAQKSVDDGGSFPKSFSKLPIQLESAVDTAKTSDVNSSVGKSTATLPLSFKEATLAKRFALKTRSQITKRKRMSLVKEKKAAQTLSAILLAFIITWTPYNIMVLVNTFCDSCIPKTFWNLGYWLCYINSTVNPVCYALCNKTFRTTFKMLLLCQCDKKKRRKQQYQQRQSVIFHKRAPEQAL
Chain of D(3) dopamine receptor (P35462 whole entry): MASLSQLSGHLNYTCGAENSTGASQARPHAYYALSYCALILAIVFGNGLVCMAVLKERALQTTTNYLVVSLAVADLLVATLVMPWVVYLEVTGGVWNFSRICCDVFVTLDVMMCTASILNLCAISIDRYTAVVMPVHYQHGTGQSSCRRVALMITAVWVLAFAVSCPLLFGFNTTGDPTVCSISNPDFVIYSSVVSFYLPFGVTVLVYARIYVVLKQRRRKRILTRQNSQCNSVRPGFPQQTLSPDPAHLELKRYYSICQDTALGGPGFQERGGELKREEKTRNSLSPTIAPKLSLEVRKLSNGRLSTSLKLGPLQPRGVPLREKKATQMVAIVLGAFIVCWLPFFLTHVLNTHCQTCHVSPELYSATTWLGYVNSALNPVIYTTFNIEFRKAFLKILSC
Chain of Growth hormone secretagogue receptor type 1 (Rattus norvegicus, UniProt O08725) (O08725 whole entry): as the sequence (O08725 whole entry) above

Take `C[C@H]1CN(C(=O)c2ccc(-c3ccccc3F)cc2)CCN1C(=O)c1ccc2cc[nH]c2c1`: the Activity in data set [1] turned out to be 33%; in [2], 33%; in data set [3] it was 42%; in data set [4], 31%; in [13] it was 21%; in data set [16], 41%. Also, the Activity in data set [17] is listed as 24%. For the same compound, the Ki (on D(3) dopamine receptor; on Mu-type opioid receptor; in data set [5]; in data set [6]; in [9]; in data set [14]) was greater than 10 µM throughout. The Ki (in [15]; at Histamine H2 receptor; in [20]; in [21]; at D(2) dopamine receptor; in [23]) was greater than 10 µM throughout. The same compound displayed a bioavailability in [7] of 17%. For the same compound, in data set [8], the clearance is 2.1 L/h/kg. Further, the IC50 in data set [10] is greater than 10 µM; in data set [12] it was 0.002 µM; in data set [18], greater than 10 µM; in [19], 0.0091 µM. The Kp in data set [11] was found to be 0.26. The Vd in data set [22] is 3.7 L/kg. For the same compound, the MRT in [24] turned out to be 1.9 h.

In the case of `C[C@H]1CN(C(=O)c2ccc(-c3ccncc3)c(F)c2)CCN1C(=O)c1ccc2cc[nH]c2c1`, in data set [2], the Activity is -16%. For the same compound, the remaining at 0.5 h, 1 µM in [25] is 87%; in [26], 78%. The half-inhibitory concentration (IC50) in data set [27] was determined as 0.093 µM; in data set [32], 0.0103 µM; in data set [19] it was 0.0122 µM. Besides, the Ratio in the data set with MDCK is reported as 1.7. Further, the values for the Kp in data set [28] and in data set [11] were 2.3 and 0.16, respectively. The mean residence time MRT in data set [29] came to 0.7 h. In addition, the fraction unbound in data set [30] and in data set [34] was 0.04 each time. In addition, the Vd in data set [31] amounted to 1.4 L/kg. Besides, the clearance in data set [33] was 1.96 L/h/kg.
